Laboratory results as given in ChEMBL document CHEMBL3751768, “Synthesis and anti-tuberculosis activity of glycitylamines” (2016).

What follows are molecules tested on Mycobacterium tuberculosis (assay: Antitubercular activity against […] after 7 days by alamar blue assay). Settings: 168 h.
Assay type: functional
Procedure, shortened: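 M. bovis BCG stock, thawed with sonication/ice cycles, diluted to 8 × 10⁴ bacteria per mL in Tween albumin broth (Dubos/OADC). Compounds prepared in PBS (up to 5% DMSO) at double strength, filter-sterilised, serially diluted; tested in triplicate from […] start.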

Row | SMILES | MIC
1 | CC[C@@H](CO)NCCN[C@@H](CC)CO [ETHAMBUTOL] | 39 µM
2 | NC(c1ccccc1)c1ccccc1 [AMINODIPHENYLMETHANE] | 1360 µM
3 | C=C[C@@H](O)[C@H](O)CNCc1ccccc1 | > 500 µg/mL
4 | C=C[C@@H](O)CCN | > 3500 µM
5 | O=C1OC[C@@H]2[C@H](O)[C@@H](O)CN12 | > 3500 µM
6 | C=C[C@@H](O)[C@H](O)CNC[C@@H](O)[C@H](O)C=C | 2000 µM
7 | C=C[C@@H](O)[C@@H](O)CNCc1ccccc1 | > 500 µg/mL
8 | C[C@H](O)[C@H](O)[C@@H](O)[C@@H](O)CNC1CCCCCCC1 | > 500 µg/mL
9 | C=C[C@@H](O)[C@H](O)CN(C)CCCCCCCCCCCCCCCC | 22 µM
10 | O=C1OC[C@H]2[C@@H](O)CCN12 | > 3500 µM
11 | C[C@H](O)[C@@H](O)[C@@H](O)[C@H](O)CNC1CCCCCCCCCCC1 | 680 µM
12 | C=C[C@H](O)[C@@H](O)CN | > 3500 µM
13 | C=C[C@@H](O)[C@H](O)CNCCCCCCCC | 680 µM
14 | C=C[C@@H](O)[C@@H](O)CN | > 3500 µM
15 | C=C[C@@H](O)[C@@H](O)CNC(c1ccccc1)c1ccccc1 | 1600 µM
16 | C=C[C@H](O)[C@@H](O)CNC(c1ccccc1)c1ccccc1 | 440 µM
17 | C=C[C@@H](O)[C@H](O)CN | > 3500 µM
18 | C[C@H](O)[C@@H](O)[C@@H](O)[C@H](O)CNC1CCCCCCC1 | > 500 µg/mL
19 | C=C[C@H](OC)[C@H](CNC(c1ccccc1)c1ccccc1)OC | 800 µM
20 | C=C[C@@H](O)[C@H](O)CN(CCCC)CCCC | > 500 µg/mL
21 | C=C[C@@H](O)[C@H](O)CNCCCCCCCCCCCCCC | 45 µM

Row | SMILES | MIC
22 | CCCCCCCCCCCCCCCCN [HEXADECYLAMINE] | 130 µM
23 | OC[C@@H]1NC[C@H](O)[C@@H]1O | > 3500 µM
24 | C[C@H](O)[C@@H](O)[C@@H](O)[C@H](O)CNC1CCCCC1 | > 500 µg/mL
25 | OC[C@@H](O)[C@H](O)[C@H](O)CNC12CC3CC(CC(C3)C1)C2 | > 500 µg/mL
26 | C=C[C@@H](O)[C@H](O)CNC1CCCCCCCCCCC1 | 200 µM
27 | C=C[C@@H](O)[C@H](O)CNCCCCCCCCCCCCCCCC | 21 µM
28 | C=C[C@H](O)[C@@H](O)CNCc1ccccc1 | > 500 µg/mL
29 | C=C[C@@H](O)[C@H](O)CNC12CC3CC(CC(C3)C1)C2 | > 500 µg/mL
30 | OC[C@@H]1NCC[C@@H]1O | > 3500 µM
31 | C=C[C@@H](O)[C@H](O)CNC(c1ccccc1)c1ccccc1 | 1600 µM
32 | OC[C@@H](O)[C@H](O)[C@H](O)CNC1CCCCCCC1 | > 500 µg/mL
33 | C=C[C@@H](O)[C@@H](O)CNCCCCCCCC | 940 µM
34 | OC[C@H]1NC[C@H](O)[C@H]1O | > 3500 µM
35 | O=C1OC[C@H]2[C@@H](O)[C@@H](O)CN12 | > 3500 µM
36 | OC[C@@H](O)[C@H](O)[C@H](O)CNC1CCCCCCCCCCC1 | 160 µM
37 | CCCCCCCCCCCCCCN [TETRADECYLAMINE] | 140 µM
38 | C=C[C@H](O)[C@@H](O)CNCCCCCCCC | 940 µM
39 | OC[C@@H](O)[C@H](O)[C@H](O)CNC1CCCCC1 | > 500 µg/mL
40 | NC1CCCCCCCCCCC1 | 680 µM
41 | O=C1OC[C@H]2[C@@H](O)[C@H](O)CN12 | > 3500 µM
42 | OC[C@@H]1NC[C@@H](O)[C@@H]1O | > 3500 µM
